According to ChEMBL document CHEMBL4251542, “Discovery of cyclopropyl chromane-derived pyridopyrazine-1,6-dione γ-secretase modulators with robust central efficacy” (Medchemcomm, 2017):

Legend:
Rattus norvegicus [1] = test: Unbound Cmax in Sprague-Dawley rat at 30 mg/kg administered via oral gavage measured at 1 to 24 hrs post dose; type: ADME, organism-based; details: in vivo
In short: (§1)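 Single escalating oral gavage doses given to Sprague-Dawley rats, 3/sex/dose. Suspension in 0.5% methylcellulose with 0.1% Polysorbate 80, dosed at 10 mL/kg. […] Clinical signs also monitored.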

[2] = Cardiotoxicity in Wistar rat langendorff isolated heart model assessed as decrease in perfusion pressure perfused for 5 mins measured for 1 min; type: toxicity, tissue-based
Rattus norvegicus [3] = test: Toxicity in Sprague-Dawley rat assessed as lethality at 30 mg/kg administered via oral gavage; type: organism-based; details: in vivo
In short: (§2)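 Single escalating oral gavage doses given to Sprague-Dawley rats, 3 per sex per dose. Suspension in 0.5% methylcellulose with 0.1% Polysorbate 80, dosed at 10 mL/kg. Clinical signs watched continuously for the first several hours and/or intermittently through the dosing day. Plasma drug levels sampled at 1, 4, 8 and 24 h post-dose. Lethality scored per group of 6.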

[4] = Cardiotoxicity in Wistar rat langendorff isolated heart model assessed as decrease in contractility perfused for 5 mins measured for 1 min; type: toxicity, tissue-based
[5] = Cardiotoxicity in Wistar rat langendorff isolated heart model assessed as decrease in left ventricle pressure perfused for 5 mins measured for 1 min; type: toxicity, tissue-based
MDR1 (P-gp), human = test: in vitro; details: dog, MDCK-MDR1;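 also: transwell permeability assay, efflux ratio of apparent permeability, compound tested at 2 µM over 5 h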
Gamma-secretase = test: Modulation of gamma-secretase (unknown origin) expressed in CHO cells co-expressing human wild type APP assessed as reduction in amyloid beta 42 levels after 24 hrs by ELISA; type: cell-based
[6] = Total Cmax in Sprague-Dawley rat at 30 mg/kg administered via oral gavage measured at 1 to 24 hrs post dose; type: ADME, organism-based; design: dose 30 mg/kg, route oral; details: in vivo; in short: as §1
[7] = Ratio of IC50 for decrease in contractility of Wistar rat langendorff isolated heart model to fCmax in Sprague-Dawley rat at 30 mg/kg administered via oral gavage; type: organism-based; details: in vivo
[8] = Apparent intrinsic clearance in human liver microsomes; type: ADME, microsome; details: read-out: CLH
[9] = Ratio of IC50 for decrease in contractility of Wistar rat langendorff isolated heart model to fCmax in Sprague-Dawley rat at 100 mg/kg administered via oral gavage; type: organism-based; details: in vivo
[10] = Total Cmax in Sprague-Dawley rat at 100 mg/kg administered via oral gavage measured at 1 to 24 hrs post dose; type: ADME, organism-based; design: dose 100 mg/kg, route oral; details: in vivo; in short: as §1
Rattus norvegicus [11] = test: Unbound Cmax in Sprague-Dawley rat at 100 mg/kg administered via oral gavage measured at 1 to 24 hrs post dose; type: ADME, organism-based; details: in vivo; in short: as §1
Rattus norvegicus [12] = test: Toxicity in Sprague-Dawley rat assessed as lethality at 100 mg/kg administered via oral gavage; type: organism-based; details: in vivo; in short: as §2
Rattus norvegicus [13] = test: Unbound Cmax in Sprague-Dawley rat at 300 mg/kg administered via oral gavage measured at 1 to 24 hrs post dose; type: ADME, organism-based; details: in vivo
Rattus norvegicus [14] = test: Toxicity in Sprague-Dawley rat assessed as lethality at 300 mg/kg administered via oral gavage; type: organism-based; details: in vivo
[15] = Total Cmax in Sprague-Dawley rat at 300 mg/kg administered via oral gavage measured at 1 to 24 hrs post dose; type: ADME, organism-based; design: dose 300 mg/kg, route oral; details: in vivo
Rattus norvegicus [16] = test: Reduction of amyloid beta 42 levels in Sprague-Dawley rat at 10 mg/kg, po measured at 4 hrs by DELFIA analysis relative to control; type: functional; design: scale not given: the % may be the effect or the level left
In short: (§3)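 Male Sprague-Dawley rats (254-326 g) dosed orally with vehicle or 10 or 40 mg/kg. Brains taken at 1, 4, 8, 11, 16 and 20 h post-dose, 4 rats per group. Homogenized in 0.4% DEA/50 mM NaCl, held overnight at 4 °C, spun at 135,000xg for 1 h. Supernatant cleaned by solid-phase extraction and concentrated; Aβ42 read by DELFIA as % change vs vehicle.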

[17] = Half life in rat at 1 mg/kg, iv; type: ADME, organism-based; details: in vivo
[18] = Clearance in rat at 1 mg/kg, iv; type: ADME, organism-based; details: in vivo
[19] = Unbound brain concentration in Sprague-Dawley rat at 10 mg/kg, po; type: ADME, organism-based; details: in vivo
[20] = Unbound brain concentration in Sprague-Dawley rat at 40 mg/kg, po; type: ADME, organism-based; details: in vivo
Rattus norvegicus [21] = test: Reduction of amyloid beta 42 levels in Sprague-Dawley rat at unbound brain concentration administered 10 mg/kg, po by DELFIA analysis relative to control; type: functional
[22] = Oral bioavailability in rat at 5 mg/kg; type: ADME, organism-based; details: in vivo
[23] = Ratio of drug level in brain to plasma in rat at 5 mg/kg, sc measured at 1 to 7 hrs; type: ADME, organism-based; details: brain and plasma, read-out: BPR
Rattus norvegicus [24] = test: Reduction of amyloid beta 42 levels in Sprague-Dawley rat at 40 mg/kg, po measured at 4 hrs by DELFIA analysis relative to control; type: functional; design: scale not given: the % may be the effect or the level left; in short: as §3
[25] = Fraction unbound in rat plasma; type: ADME, cell-free
[26] = Fraction unbound in rat brain; type: ADME, tissue-based

| SMILES | efflux ratio at 5 h, 2 µM (MDR1 (P-gp), human) | IC50 (Gamma-secretase) [nM] | microsomal CLint [8] [µL/min/mg] | further results |
| --- | --- | --- | --- | --- |
| Cc1cn(-c2ccc3n(c2=O)CCN([C@@H](C)C2=CC(C)(C)Oc4ccc(C(F)(F)F)cc42)C3=O)cn1 | 1.9 | 4.9 | 14.3 | fCmax (Rattus norvegicus [1]): 205 nM; EC50 at 5 min [2]: 576 nM; Activity (Rattus norvegicus [3]): Toxic; IC50 at 5 min [4]: 1360 nM; IC50 at 5 min [5]: 1030 nM; Cmax [6]: 5.84 µM; Ratio [7]: 6.6 |
| Cc1cn(-c2ccc3n(c2=O)CCN([C@@H](C)C2=CC(C)(C)Oc4ccc(OC(F)(F)F)cc42)C3=O)cn1 | 1.9 | 6 | 25.7 | EC50 at 5 min [2]: 1370 nM; Ratio [9]: 4; IC50 at 5 min [4]: 2480 nM; Cmax [10]: 17.7 µM; IC50 at 5 min [5]: 1620 nM; fCmax (Rattus norvegicus [11]): 620 nM; Activity (Rattus norvegicus [12]): Toxic |
| Cc1cn(-c2ccc3n(c2=O)CCN(C[C@@]24C[C@@H]2COc2ccc(Cl)cc24)C3=O)cn1 | 1.8 | 63 | 43.9 | – |
| Cc1cn(-c2ccc3n(c2=O)CCN(C[C@@]24C[C@@H]2COc2cc(C(F)(F)F)ccc24)C3=O)cn1 | 1.7 | 52 | 14.6 | – |
| Cc1cn(-c2ccc3n(c2=O)CCN(C[C@@]24C[C@@H]2C(C)(C)Oc2ccc(OC(F)(F)F)cc24)C3=O)cn1 | 2.1 | 5.1 | 42.4 | fCmax (Rattus norvegicus [13]): 670 nM; Activity (Rattus norvegicus [14]): Non-Toxic; Cmax [15]: 60.9 µM; EC50 at 5 min [2]: > 30000 nM; IC50 at 5 min [4]: > 30000 nM; IC50 at 5 min [5]: > 30000 nM |
| Cc1cn(-c2ccc3n(c2=O)CCN(C[C@@]24C[C@@H]2C(C)(C)Oc2ccc(C(F)(F)F)cc24)C3=O)cn1 | – | – | 34.5 | Activity (Rattus norvegicus [16]): 40%; fCmax (Rattus norvegicus [13]): 1620 nM; Activity (Rattus norvegicus [14]): Non-Toxic; half-life [17]: 1.6 h; clearance [18]: 26.4 mL/min/kg; Cmax [15]: 90.4 µM; EC50 at 5 min [2]: > 30000 nM; Drug uptake(free) [19]: 11 nM; Drug uptake(free) [20]: 67 nM; %max (Rattus norvegicus [21]): 40%; IC50 at 5 min [4]: > 30000 nM; bioavailability [22]: 67%; IC50 at 5 min [5]: > 30000 nM; Kp [23]: 0.76; Activity (Rattus norvegicus [24]): 62%; fraction unbound [25]: 0.018; fraction unbound [26]: 0.0054 |
| Cc1cn(-c2ccc3n(c2=O)CCN(C[C@]24C[C@H]2COc2ccc(C(F)(F)F)cc24)C3=O)cn1 | 1.9 | 129 | 70.5 | – |
| COc1ccc2c(c1)[C@]1(CN3CCn4c(ccc(-n5cnc(C)c5)c4=O)C3=O)C[C@@H]1CO2 | 2.2 | 181 | 33.7 | – |
| Cc1cn(-c2ccc3n(c2=O)CCN(C[C@@]24C[C@@H]2COc2ccc(C(F)(F)F)cc24)C3=O)cn1 | 2.4 | 5.6 | 37.9 | – |

Further lines, with some results ahead:

| efflux ratio at 5 h, 2 µM (MDR1 (P-gp), human) | IC50 (Gamma-secretase) [nM] | microsomal CLint [8] [µL/min/mg] | SMILES | further results |
| --- | --- | --- | --- | --- |
| 1.9 | 322 | 37.6 | Cc1cn(-c2ccc3n(c2=O)CCN(CC2CCOc4ccc(C(F)(F)F)cc42)C3=O)cn1 (stereo unspecified) | – |
| 1.7 | 30 | 108 | Cc1cn(-c2ccc3n(c2=O)CCN(CC2=CCOc4ccc(C(F)(F)F)cc42)C3=O)cn1 | – |
| 1.9 | 53 | – | Cc1cn(-c2ccc3n(c2=O)CCN(CC2=CC(C)(C)Oc4ccc(Cl)cc42)C3=O)cn1 | – |
| 1.8 | 801 | 242 | Cc1cn(-c2ccc3n(c2=O)CCN([C@H](C)C2=CC(C)(C)Oc4ccc(C(F)(F)F)cc42)C3=O)cn1 | – |
| 2 | 13 | 47.8 | Cc1cn(-c2ccc3n(c2=O)CCN(CC2=CC(C)(C)Oc4ccc(C(F)(F)F)cc42)C3=O)cn1 | – |
